CXCR6 block: CXCR6 receptor inhibitors, primary screen, cell-based, beta-arrestin, luminescence, CHO-K1 PathHunter, 1536-well; C-X-C chemokine receptor type 6 (Homo sapiens), O00574; inhibition, % at 20 µM; 0.36% of 360,000 active; AID 602244, 2012; in the data active = inhibition above about 34%, passing the limit was not always enough;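 note: antagonist mode with CXCL16 agonist at 10 nM final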
APJ ag: agonists of human apelin receptor APJ, primary screen, CHO-K1 cells, PathHunter beta-arrestin, luminescence | P35414 | 0% DMSO wells, 100% apelin | activation, % at 20 µM | 0.11% of 330,000 active | AID 2520, 2010;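 active = activation more than six SD over the plate average, tested at 20 µM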
Target sequence (P35414 whole entry, looked up): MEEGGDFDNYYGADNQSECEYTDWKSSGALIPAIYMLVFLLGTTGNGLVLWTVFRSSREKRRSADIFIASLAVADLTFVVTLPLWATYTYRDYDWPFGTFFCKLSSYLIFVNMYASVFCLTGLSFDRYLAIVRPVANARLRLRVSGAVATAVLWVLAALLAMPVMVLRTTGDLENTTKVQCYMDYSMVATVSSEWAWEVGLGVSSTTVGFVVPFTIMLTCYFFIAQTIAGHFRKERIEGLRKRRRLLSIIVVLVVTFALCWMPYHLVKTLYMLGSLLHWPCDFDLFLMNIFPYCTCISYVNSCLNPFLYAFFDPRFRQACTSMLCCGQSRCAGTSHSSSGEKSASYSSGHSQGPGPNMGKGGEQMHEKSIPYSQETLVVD
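assay system = CHO-K1 APJ beta-arrestin complementation cell line | input = cell density 1000 per well | dosing = compound 20 µM once, DMSO 1% | timing = compound 90 min 25 °C, reagent 1 h | measured by = luminescence from split beta-galactosidase complementation, Galacton Star/Emerald II substrate | read-out basis = APJ agonist activity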
APJ antagonist: antagonists of human apelin receptor APJ, primary screen, CHO-K1 cells, beta-arrestin complementation, luminescence; P35414; 0.32% of 330,000 active; AID 2521, 2010; inhibition, % at 20 µM;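 active = inhibition above about 40% at 20 µM, limit read from the data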;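 note: cells challenged with 10 nM apelin-13 agonist together with compound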
m5-HT2A agonist: mouse Htr2a agonists via beta-arrestin recruitment, primary screen, cell-based, luminescence; 5-hydroxytryptamine receptor 2A (Mus musculus), P35363; CHO-K1 mHTR2A beta-arrestin complementation; percent of 30 µM serotonin response; activation, % at 7.6 µM; 0.66% of 360,000 active;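 active = activation above a run cutoff, the mean activation of all tested compounds plus 3 SD, cut at about 14% in these data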
CCR6 antag: CCR6 receptor antagonists, primary screen, cell-based, CHO-K1, luminescence, beta-arrestin, uHTS; C-C chemokine receptor type 6 (Homo sapiens), P51684; CHO-K1 CCR6 PathHunter beta-arrestin, CCL20-stimulated; inhibition, % at 20 µM; 0.49% of 340,000 active; AID 493098, 2011;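 active = compounds whose inhibition of the agonist-driven luminescence signal at 20 µM reaches about 50%, limit read from the data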;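 note: cells stimulated with CCL20 at 14 nM final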
EBI2 antag: EBI2 receptor antagonists, beta-arrestin recruitment, primary screen, cell-based, luminescence, 7a,25-OHC stimulation, uHTS. G-protein coupled receptor 183 (Homo sapiens), P32249. 7a,25-OHC stimulated. inhibition, % at 5 µM. 0.81% of 360,000 active; in the data active = inhibition above about 38%;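 note: enzyme fragment complementation signal reports receptor beta-arrestin coupling in cells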
MOR ag counter: OPRM1 agonists via beta-arrestin recruitment, confirmation, counter-screen for mouse HTR2A agonist project, cell-based, luminescence, single concentration; U2OS OPRM1 beta-arrestin PathHunter; DMSO 0%, DAMGO 9.3 µM 100%; shares compounds with m5-HT2A agonist; AID 624380, 2012; 5.3% of 2,300 active; activation, % at 9.3 µM;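 active = mean activation above the mean of DMSO-only wells plus 3 SD, cut at about 0.5% in these data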
HTR2A ag conf: mouse HTR2A agonists, beta-arrestin recruitment, confirmation, cell-based, luminescence, CHO-K1 PathHunter, triplicate | shares compounds with m5-HT2A agonist | DMSO 0%, 30 µM serotonin 100% | activation, % at 7.6 µM | 19% of 2,300 active | AID 624381, 2012;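 active = mean activation across triplicates above the hit threshold derived in the original primary screen, cut at about 15% in these data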
Hits are given with their value. Shown are actives, neighbours in structure and some others; about 2.2% of the full set was active somewhere.

What do the screens show for `COC(=O)[C@]12CCCCC=C1N(Cc1cccc3ccccc13)C(=O)[C@H](CC(=O)N1CCSCC1)C2`?
CXCR6 block: inactive; m5-HT2A agonist: inactive; EBI2 antag: inactive

How did Cc1cc(C)c(S(=O)(=O)N(CC(=O)O)CC(=O)O)c(C)c1 do in these assays?
CXCR6 block: inactive; APJ ag: inactive; APJ antagonist: inactive; m5-HT2A agonist: inactive; CCR6 antag: inactive; EBI2 antag: inactive

Results for O=C(O)CCC(=O)N1N=C(c2ccc(Br)cc2)CC1c1ccc(Br)cc1 (stereo not given) ?
CXCR6 block: inactive; APJ ag: inactive; APJ antagonist: inactive; m5-HT2A agonist: inactive; CCR6 antag: inactive; EBI2 antag: inactive

How did COc1ccccc1NC(=O)Nc1nc(CC(=O)N2CCN(c3ccccc3F)CC2)cs1 do in these assays?
CXCR6 block: inactive; APJ ag: inactive; APJ antagonist: inactive; m5-HT2A agonist: 15; CCR6 antag: inactive; EBI2 antag: inactive; MOR ag counter: inactive; HTR2A ag conf: inactive

What do the screens show for `Cc1nnsc1C(=O)NC1CCCc2c1cnn2-c1ccc(C(C)(C)C)cc1` (stereo not given)?
CXCR6 block: inactive; APJ ag: inactive; APJ antagonist: inactive; m5-HT2A agonist: 14; CCR6 antag: inactive; EBI2 antag: inactive; MOR ag counter: inactive; HTR2A ag conf: inactive

How did Cc1cccc(-n2ncc3c2CCCC3NC(=O)C2(C(N)=O)CC2)c1C (stereo not given) do in these assays?
CXCR6 block: inactive; APJ ag: inactive; APJ antagonist: inactive; m5-HT2A agonist: 15; CCR6 antag: inactive; EBI2 antag: inactive; MOR ag counter: inactive; HTR2A ag conf: inactive

How did COc1ccc(NC(=O)CSc2nc3ccccc3c(=O)n2CCNC(C)=O)c(OC)c1 do in these assays?
CXCR6 block: inactive; APJ ag: inactive; APJ antagonist: inactive; m5-HT2A agonist: inactive; CCR6 antag: inactive; EBI2 antag: inactive

What do the screens show for `CN(C)CCCN(C(=O)c1ccc(S(=O)(=O)N2CCc3ccccc32)cc1)c1nc2ccc(F)cc2s1`?
CXCR6 block: inactive; APJ ag: inactive; APJ antagonist: inactive; m5-HT2A agonist: inactive; CCR6 antag: inactive; EBI2 antag: inactive

How did CCc1nc2c(OCC(=O)C(C)(C)C)cccn2c1N(C)C(=O)CC(C)C do in these assays?
CXCR6 block: inactive; m5-HT2A agonist: 16.2; EBI2 antag: inactive; MOR ag counter: inactive; HTR2A ag conf: inactive

How did O=C(O)c1ccc2c(c1)C(=O)N(c1ccc(OCc3ccccc3)cc1)C2=O do in these assays?
CXCR6 block: inactive; APJ ag: inactive; APJ antagonist: inactive; m5-HT2A agonist: 17; CCR6 antag: inactive; EBI2 antag: inactive; MOR ag counter: inactive; HTR2A ag conf: inactive

What do the screens show for `CCC(C)Oc1nc2c(c(=O)n(C)c(=O)n2C)n1C` (stereo not given)?
CXCR6 block: inactive; APJ ag: inactive; APJ antagonist: inactive; m5-HT2A agonist: 17; CCR6 antag: inactive; EBI2 antag: inactive; MOR ag counter: inactive; HTR2A ag conf: inactive

What do the screens show for `CCCCCCCC/C=C\CCCCCCCC(=O)NCCc1ccc(O)c(O)c1`?
CXCR6 block: inactive; APJ ag: inactive; APJ antagonist: inactive; m5-HT2A agonist: 34; CCR6 antag: inactive; EBI2 antag: inactive; MOR ag counter: inactive; HTR2A ag conf: 170

Results for O=C(NC(=S)NC1CCCCCCCCCCC1)c1cccnc1 ?
CXCR6 block: inactive; APJ ag: inactive; APJ antagonist: inactive; m5-HT2A agonist: 17; CCR6 antag: inactive; EBI2 antag: inactive; MOR ag counter: inactive; HTR2A ag conf: inactive

What do the screens show for `O=C(Nc1cccc(C(=O)O)c1)/C(=C\c1ccccc1)NC(=O)c1ccccc1`?
CXCR6 block: inactive; APJ ag: inactive; APJ antagonist: inactive; m5-HT2A agonist: 18; CCR6 antag: inactive; EBI2 antag: inactive; MOR ag counter: inactive; HTR2A ag conf: inactive

How did Cc1ccc2ccccc2c1C(O)c1ncc(-c2ccccc2Cl)[nH]1 (stereo not given) do in these assays?
CXCR6 block: inactive; m5-HT2A agonist: inactive; EBI2 antag: inactive

Results for CCc1ccc(NC(=O)Cn2nnc(C(=O)NCCc3ccc(OC)c(OC)c3)c2N)cc1 ?
CXCR6 block: inactive; APJ ag: inactive; APJ antagonist: inactive; m5-HT2A agonist: 17; CCR6 antag: inactive; EBI2 antag: inactive; MOR ag counter: inactive; HTR2A ag conf: inactive

How did CC1(Cc2cc(Cl)ccc2C(F)(F)F)C(=O)Nc2cc(C(F)(F)F)ccc21 (stereo not given) do in these assays?
CXCR6 block: inactive; m5-HT2A agonist: 15; EBI2 antag: inactive; MOR ag counter: inactive; HTR2A ag conf: inactive

What do the screens show for `CCCNC(=O)C1(C)CCN(C(=O)c2cccnc2Oc2ccccc2)C1` (stereo not given)?
CXCR6 block: inactive; m5-HT2A agonist: inactive; EBI2 antag: inactive

How did COc1ccc(CCNC(=O)c2ccccc2NC(=O)c2ccco2)cc1OC do in these assays?
CXCR6 block: inactive; APJ ag: inactive; APJ antagonist: inactive; m5-HT2A agonist: 23.8; CCR6 antag: inactive; EBI2 antag: inactive; MOR ag counter: inactive; HTR2A ag conf: inactive

How did COc1ccc(NC(=O)C2CC3C=CC2C3)c([N+](=O)[O-])c1 (stereo not given) do in these assays?
CXCR6 block: inactive; m5-HT2A agonist: 15; CCR6 antag: inactive; EBI2 antag: inactive; MOR ag counter: inactive; HTR2A ag conf: inactive

What do the screens show for `CC(C)(C)c1ccc(C(=O)NCc2ccccc2)cc1`?
CXCR6 block: inactive; APJ ag: inactive; APJ antagonist: inactive; m5-HT2A agonist: inactive; CCR6 antag: inactive; EBI2 antag: inactive

How did CCOC1=C2[C@@H](CN(S(=O)(=O)c3ccc(C)cc3)[C@H]2c2ccc(Cl)cc2)[C@H]2C(=O)N(c3ccccc3)C(=O)[C@H]2C1 do in these assays?
CXCR6 block: inactive; m5-HT2A agonist: 21.1; EBI2 antag: inactive; MOR ag counter: inactive; HTR2A ag conf: inactive

What do the screens show for `O=C(Nc1ccccc1C(F)(F)F)NC1CCCCCCC1`?
CXCR6 block: inactive; APJ ag: inactive; APJ antagonist: inactive; m5-HT2A agonist: inactive; CCR6 antag: inactive; EBI2 antag: inactive

Results for Cc1cc(F)cc(-c2cc(C(=O)NCc3ccccn3)[nH]n2)c1 ?
CXCR6 block: inactive; m5-HT2A agonist: inactive; EBI2 antag: inactive
